# Reference: ChEMBL document CHEMBL4622983, “Structure-Activity Relationship Studies of α-Ketoamides as Inhibitors of the Phospholipase A and Acyltransferase Enzyme Family” (J Med Chem, 2020)
# Active and inactive are the calls of the source. The calls are words filed in the database; no cut-off is given here.
# Key:
# [1] = target: T1, Phospholipase A and acyltransferase 5 (Homo sapiens, UniProt Q96KN8); test: Inhibition of full-length C-terminal FLAG-tagged human PLAAT5 expressed in HEK293T cell lysate preincubated for 30 mins followed by MB064 addition and measured after 20 mins by SDS-PAGE based ABPP analysis; assay type: cell-free, HEK-293T
# T1 sequence (Q96KN8 whole entry): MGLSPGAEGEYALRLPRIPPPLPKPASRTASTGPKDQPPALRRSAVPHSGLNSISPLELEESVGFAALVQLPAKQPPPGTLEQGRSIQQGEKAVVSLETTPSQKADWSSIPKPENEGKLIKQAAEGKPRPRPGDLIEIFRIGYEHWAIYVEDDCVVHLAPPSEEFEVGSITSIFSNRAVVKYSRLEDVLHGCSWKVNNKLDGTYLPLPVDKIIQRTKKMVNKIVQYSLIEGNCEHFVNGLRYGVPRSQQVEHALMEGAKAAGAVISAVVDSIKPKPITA
# How it was run: (§1)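 Dose–response competitive ABPP on cytosol only, from HEK293T overexpressing FLAG-tagged PLAAT. Inhibitor 30 min rt, then MB064 20 min rt. PLAAT2 0.25 μg/μL with 250 nM probe; PLAAT3 0.5 μg/μL with 250 nM; PLAAT4 and PLAAT5 1 μg/μL with 500 nM. Fluorescence normalized to Coomassie. IC50 from curves, reported as pIC50 ± SEM, n = 3.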
# [2] = target: Phospholipase A and acyltransferase 3 (Homo sapiens) (UniProt P53816); test: Inhibition of full-length C-terminal FLAG-tagged human PLAAT3 expressed in HEK293T cell lysate at 10 uM preincubated for 30 mins followed by MB064 addition and measured after 20 mins by SDS-PAGE based ABPP analysis; assay type: cell-free; details: HEK-293T
# How it was run: (§2)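 Cytosol from HEK293T cells transiently transfected (PEI) with C-terminal FLAG-tagged human PLAAT, harvested 48–72 h. Inhibitor 10 μM, 30 min rt, then MB064 probe 20 min rt. Protein/MB064: PLAAT2 0.25 μg/μL, 250 nM; PLAAT3 0.5 μg/μL, 250 nM; PLAAT4 1 μg/μL, 500 nM; PLAAT5 1 μg/μL, 500 nM. Read-out: in-gel fluorescence after SDS-PAGE, normalized to Coomassie. Triplicate.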
# [3] = target: T2, Phospholipase A and acyltransferase 5 (Homo sapiens) (UniProt Q96KN8); test: Inhibition of full-length C-terminal FLAG-tagged human PLAAT5 expressed in HEK293T cell lysate at 10 uM preincubated for 30 mins followed by MB064 addition and measured after 20 mins by SDS-PAGE based ABPP analysis; assay type: cell-free; details: HEK-293T; how it was run: as §2
# T2 sequence (whole entry): T1 sequence (Q96KN8 whole entry)
# [4] = target: Phospholipase A and acyltransferase 4 (Homo sapiens) (UniProt Q9UL19); test: Inhibition of full-length C-terminal FLAG-tagged human PLAAT4 expressed in HEK293T cell lysate at 10 uM preincubated for 30 mins followed by MB064 addition and measured after 20 mins by SDS-PAGE based ABPP analysis; assay type: cell-free; details: HEK-293T; how it was run: as §2
# [5] = target: T3, Phospholipase A and acyltransferase 2 (Homo sapiens, UniProt Q9NWW9); test: Inhibition of full-length C-terminal FLAG-tagged human PLAAT2 expressed in HEK293T cell lysate preincubated for 30 mins followed by MB064 addition and measured after 20 mins by SDS-PAGE based ABPP analysis; assay type: cell-free, HEK-293T; how it was run: as §1
# T3 sequence (Q9NWW9 whole entry): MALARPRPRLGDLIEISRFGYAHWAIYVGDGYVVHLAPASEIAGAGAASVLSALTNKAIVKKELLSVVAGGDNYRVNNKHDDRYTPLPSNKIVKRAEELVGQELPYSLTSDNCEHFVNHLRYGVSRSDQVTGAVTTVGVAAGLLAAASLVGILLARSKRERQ
# [6] = target: T4, Phospholipase A and acyltransferase 2 (Homo sapiens) (UniProt Q9NWW9); test: Inhibition of full-length C-terminal FLAG-tagged human PLAAT2 expressed in HEK293T cell lysate at 10 uM preincubated for 30 mins followed by MB064 addition and measured after 20 mins by SDS-PAGE based ABPP analysis; assay type: cell-free; details: HEK-293T; how it was run: as §2
# T4 sequence (whole entry): T3 sequence (Q9NWW9 whole entry)
# [7] = target: T5, Phospholipase A and acyltransferase 3 (Homo sapiens, UniProt P53816); test: Inhibition of full-length C-terminal FLAG-tagged human PLAAT3 expressed in HEK293T cell lysate preincubated for 30 mins followed by MB064 addition and measured after 20 mins by SDS-PAGE based ABPP analysis; assay type: cell-free, HEK-293T; how it was run: as §1
# T5 sequence (P53816 whole entry): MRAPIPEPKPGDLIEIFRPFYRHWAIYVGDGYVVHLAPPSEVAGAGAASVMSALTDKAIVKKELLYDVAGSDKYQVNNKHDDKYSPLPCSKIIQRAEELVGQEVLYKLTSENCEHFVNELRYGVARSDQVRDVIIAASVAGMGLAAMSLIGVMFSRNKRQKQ
# [8] = target: T6, Phospholipase A and acyltransferase 4 (Homo sapiens, UniProt Q9UL19); test: Inhibition of full-length C-terminal FLAG-tagged human PLAAT4 expressed in HEK293T cell lysate preincubated for 30 mins followed by MB064 addition and measured after 20 mins by SDS-PAGE based ABPP analysis; assay type: cell-free, HEK-293T; how it was run: as §1
# T6 sequence (Q9UL19 whole entry): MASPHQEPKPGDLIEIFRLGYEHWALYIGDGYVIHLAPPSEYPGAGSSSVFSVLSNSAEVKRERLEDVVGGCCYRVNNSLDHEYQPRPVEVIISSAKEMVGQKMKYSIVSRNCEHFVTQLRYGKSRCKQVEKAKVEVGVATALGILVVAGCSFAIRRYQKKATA
# Homo sapiens [9] = species on record: Homo sapiens; test: Selectivity index, difference between pIC50 for full-length C-terminal FLAG-tagged human PLAAT5 expressed in HEK293T cell lysate to pIC50 for full-length C-terminal FLAG-tagged human PLAAT2 expressed in HEK293T cell lysate
# How it was run: (§3)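 Cytosol of HEK293T cells transiently transfected (PEI) with C-terminal FLAG-tagged human PLAAT, harvested at 48 or 72 h. Dose-response: pretreated with inhibitor or DMSO for 30 min at rt, then labelled with MB064 for 20 min at rt. Protein and MB064: PLAAT2 0.25 μg/μL, 250 nM; PLAAT3 0.5 μg/μL, 250 nM; PLAAT4 1 μg/μL, 500 nM; PLAAT5 1 μg/μL, 500 nM. Read by SDS-PAGE in-gel fluorescence normalized to Coomassie. Triplicate pIC50s; index is the pIC50 difference.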
# Homo sapiens [10] = species on record: Homo sapiens; test: Selectivity index, difference between pIC50 for full-length C-terminal FLAG-tagged human PLAAT5 expressed in HEK293T cell lysate to pIC50 for full-length C-terminal FLAG-tagged human PLAAT4 expressed in HEK293T cell lysate; how it was run: as §3
# Homo sapiens [11] = species on record: Homo sapiens; test: Selectivity index, difference between pIC50 for full-length C-terminal FLAG-tagged human PLAAT5 expressed in HEK293T cell lysate to pIC50 for full-length C-terminal FLAG-tagged human PLAAT3 expressed in HEK293T cell lysate; how it was run: as §3
IC50 [1],inhibition [2],inhibition [3],inhibition [4],IC50 [5],inhibition [6],IC50 [7],IC50 [8],Selectivity Index (Homo sapiens [9]),Selectivity Index (Homo sapiens [10]),Selectivity Index (Homo sapiens [11]),Structure (SMILES)
> 10 µM,inactive,inactive,inactive,> 10 µM,inactive,> 10 µM,> 10 µM,–,–,–,O=C(NCCc1ccccc1)C(O)CCc1ccc(Cl)cc1 (stereo not given)
0.126 µM,–,–,–,3.98 µM,–,3.98 µM,1.26 µM,10 to 30,10 to 30,10 to 30,O=C(CCc1ccc(Oc2ccccc2)cc1)C(=O)NCCc1ccccc1
